# Most compounds without a hit are left out; they make up all but 3.1% or so of the library.
# OX1R antag-1 = human HCRTR1 antagonism. O43613. 0.43% of 330,000 active. inhibition, % at 5 µM. CHO/OX1R cells, Fluo-8 calcium fluorescence, orexin A;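 active = inhibition above its plate's threshold, mean inhibition of all tested compounds on the plate plus 3 SD, cut at about 37% in these data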;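 also: 0% = orexin A challenge wells and 100% = SB-334867-A antagonist wells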
# GPR7 antagonist = antagonists of human GPR7 (neuropeptides B/W receptor 1); GPR7-expressing cells, fluorescence antagonist assay; 1.1% of 290,000 active; inhibition, % at 4.4 µM; in the data active = inhibition above about 16%, passing the limit was not always enough;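 also: cells stimulated with the agonist NPW; 0% = agonist with vehicle and 100% = vehicle without agonist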
# Target sequence (P48145 whole entry, looked up): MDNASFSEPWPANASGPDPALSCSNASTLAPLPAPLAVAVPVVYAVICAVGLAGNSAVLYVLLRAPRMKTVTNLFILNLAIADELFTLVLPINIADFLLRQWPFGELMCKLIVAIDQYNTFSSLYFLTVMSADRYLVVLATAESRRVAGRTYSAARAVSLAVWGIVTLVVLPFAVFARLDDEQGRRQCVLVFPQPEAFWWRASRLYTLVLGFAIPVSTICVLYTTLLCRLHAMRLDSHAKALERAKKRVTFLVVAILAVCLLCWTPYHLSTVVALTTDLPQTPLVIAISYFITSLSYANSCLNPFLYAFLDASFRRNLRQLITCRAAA
# GalR3 antagonist = antagonists of human GalR3; inhibition, % at 3 µM; 0.44% of 360,000 active; HEK293 GalR3-CNG cAMP membrane potential fluorescence; galR3 body fused to GalR1 C-terminus; AID 651719;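 active = inhibition above the screen-wide average plus 3 SD, cut at about 13% in these data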;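 also: forskolin and galanin both at EC90 stimulate the cells; cAMP rise reported by CNG channel membrane potential dye signal; 0% = forskolin plus galanin with DMSO and 100% = forskolin alone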
# Target sequence (O60755 1-299 limits assumed): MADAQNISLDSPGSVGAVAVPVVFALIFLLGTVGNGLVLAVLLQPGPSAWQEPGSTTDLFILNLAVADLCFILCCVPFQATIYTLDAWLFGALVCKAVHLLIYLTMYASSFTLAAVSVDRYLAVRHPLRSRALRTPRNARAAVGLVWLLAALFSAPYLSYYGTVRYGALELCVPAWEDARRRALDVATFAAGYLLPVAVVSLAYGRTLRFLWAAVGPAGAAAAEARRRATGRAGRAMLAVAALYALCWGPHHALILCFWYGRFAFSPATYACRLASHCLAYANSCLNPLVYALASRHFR
# OX1R antag-2 = antagonists of human orexin 1 receptor (OX1R). O43613. OX1R-expressing cells, FRET antagonist read-out. inhibition, % at 6.6 µM. 1.8% of 330,000 active; in the data active = inhibition mostly above about 38%, no sharp cut-off; inactive = mostly below about 40%;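 also: 0% = agonist challenge alone and 100% = reference antagonist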
# CHO parental Ca = counter-screen for OX1R antagonists: effect in parental CHO cells | 0.63% of 330,000 active | inhibition, % at 5.6 µM | AID 463079 | parental CHO-K1, ATP-induced calcium, Fluo-8 fluorescence;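 active = inhibition above that plate's mean sample inhibition plus 3 SD, cut at about 26% in these data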;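 also: 0% = ATP-challenged DMSO wells and 100% = DMSO wells without ATP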
#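 Test system: untransfected parental CHO cell line. Compound: one dose, 5.6 µM nominal. Detection: intracellular calcium via Fluo-8 no-wash fluorescent dye. Measure: % inhibition. Benchmarks: ATP-challenged DMSO wells low, unchallenged DMSO wells high.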
# OX1R Fluo8 conf = OX1R (human) antagonism, confirmed; shares compounds with OX1R antag-1; CHO/OX1R cells, orexin A calcium Fluo-8 fluorescence; inhibition, % at 5 µM; 38% of 1,100 active; in the data active = inhibition above about 29%;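 also: 0% = agonist challenge alone and 100% = reference antagonist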
# CHO Ca counter = signal in parental CHO cells, OX1R antagonist counter-screen. 9.3% of 1,100 active. inhibition, % at 5.6 µM. shares compounds with OX1R antag-1. parental CHO-K1, ATP-induced calcium, Fluo-8 fluorescence;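 active = inhibition above a per-plate limit, the mean inhibition of that plate's test compounds plus 3 SD, cut at about 25% in these data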;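 also: 0% = ATP challenge with DMSO and 100% = DMSO without ATP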
# * hit, by the source's call; x = no result given.
SMILES,OX1R antag-1,GPR7 antagonist,GalR3 antagonist,OX1R antag-2,CHO parental Ca,OX1R Fluo8 conf,CHO Ca counter
COc1ccc(OCCCC(=O)Nc2cccc(C(C)=O)c2)cc1,-8.9,-4.7,-11.3,2.2,7.7,x,x
O=C(CSc1nc2ccccc2[nH]1)Nc1ccccc1N1CCOCC1,37.8,-13.7,1.3,74.6,-1.0,35.2*,-8.6
Cc1ccc(NC(=O)C2=C(c3ccccc3)S(=O)(=O)CCS2(=O)=O)cc1,35.1,33.9*,7.2,24.5,21.5,42.9*,22.2
C[C@@H]1CN([C@H](C)CO)C(=O)CCCn2nncc2CO[C@H]1CN(C)C(=O)Nc1ccc(N2CCN(C)CC2)cc1,x,x,-4.0,x,x,x,x
CC1(C(=O)NC2CCCCC2)CCC(=O)N1C1CCN(Cc2ccccc2)CC1 (stereo not drawn),x,x,7.0,x,x,x,x
CC[C@H]1O[C@H](C)CC2=C1C(=O)OC(C)(C)O2,x,x,-6.4,x,x,x,x
Cc1ccc(-c2csc(=Nc3cccnc3)n2CCCn2ccnc2)cc1C,-14.6,-3.7,5.5,49.1,-22.0,x,x
COc1ccccc1-c1cn(CC[C@H]2CC[C@@H](NS(=O)(=O)c3ccccc3C)[C@@H](CO)O2)nn1,x,x,-5.8,x,x,x,x
Nc1cc2ccccc2cc1NS(=O)(=O)N1CCCCC1,x,x,-8.0,x,x,x,x
CC(C)NC(=O)C1CCN(C2CCN(CC3CC=CCC3)CC2)CC1 (stereo not drawn),75.8*,1.4,-6.4,7.5,-4.0,3.2,-1.0
Brc1ccccc1-n1nnc(-c2nccs2)n1,45.2,-14.8,-5.8,22.2,-11.9,7.4,-7.7
CCc1nc2ccc(C(=O)N(C)CCCN(C)C)cn2c1N(C)C(=O)C1CCCCC1,x,x,-6.2,x,x,x,x
COc1ccc(/C=c2\sc3nc(-c4ccccc4OC)nn3c2=O)c(OC)c1,42.8*,-10.7,-2.3,15.8,-2.4,90.5*,18.4
COc1ccc2c(c1)CC(N1CCN(C)CC1)c1cc(OC)ccc1S2 (stereo not drawn),45.2*,x,-11.6,15.8,19.1,21.2,11.2
CCOC(=O)c1cc2c(=O)n3cccc(C)c3nc2n(Cc2ccco2)c1=NC(=O)c1cccnc1,x,3.5,-4.6,x,x,x,x
Cc1ccccc1-c1cc2nc(Oc3cccc4ccccc34)n(C)c(=O)c2s1,x,x,0.8,x,x,x,x
CCN(CC(=O)Nc1cc(S(=O)(=O)N2CCOCC2)ccc1Cl)Cc1ccccc1,55.5*,x,-8.1,20.1,-20.1,14.0,3.7
Cc1cccc(/N=C/c2sc3ccccc3c2O)n1,-7.7,-2.0,2.9,7.5,-32.2,x,x
COc1ccc(C[C@H]2CN3C(=NC[C@H]3Cc3ccccc3)N2CCNC(=O)c2ccc(C)c(Br)c2)cc1,32.1,x,x,12.8,7.6,31.6*,-3.7
O=S1(=O)N[C@@H](Cc2ccccc2)COc2cccc(NCCCN3CCOCC3)c21,x,x,-5.8,x,x,x,x
Cc1cc(NC(=O)Cc2cn(C)c3ccccc23)ccc1Oc1cccnc1,x,x,-7.2,x,x,x,x
CC(C)C[C@@H]1COc2cc(N3CCCC3)ccc2S(=O)(=O)N1,x,x,0.0,x,x,x,x
CC(C)(C)NC(=O)/C(=C/c1ccco1)c1ccccc1,-16.4,2.5,0.6,10.5,-12.1,x,x
CCc1ccc(NS(=O)(=O)c2ccc3[nH]cc(C(=O)N4CCc5ccccc54)c(=O)c3c2)cc1,31.0,1.9,-2.2,68.4,-14.8,31.8*,-10.8
CCCCOC(=O)c1ccc(NC(=O)c2cc(Cl)ccc2OC)cc1,37.1,1.5,0.5,33.5,-19.1,29.2*,-15.0
SMILES,OX1R antag-1,GPR7 antagonist,GalR3 antagonist,OX1R antag-2,CHO parental Ca,OX1R Fluo8 conf,CHO Ca counter
CCCCN(C(=O)CSc1nnc(-c2ccccc2)o1)c1c(N)n(CCC)c(=O)[nH]c1=O,5.8,x,-4.2,14.1,-15.2,x,x
Cc1cc(-c2ccc(C(C)C)c(S(=O)(=O)N3CCOc4ccccc43)c2)on1,-8.2,-17.4,-2.7,22.8,-5.4,x,x
COc1ccc(C(=O)Nc2ccc(Cl)c(S(=O)(=O)Nc3ccccc3OC)c2)cc1,32.4,13.6,-6.9,30.5,-3.3,14.8,3.2
CCCCN(C(=O)c1ccccc1Cl)C(CC(C)C)c1nc2ccccc2[nH]1 (stereo not drawn),x,x,-6.5,x,x,x,x
COc1cc2c(cc1OC)/C(=C/C(=O)c1ccccc1F)NCC2,x,-17.8,3.8,x,x,x,x
CCOc1ccc(NC(=O)CN(C)C2=NS(=O)(=O)c3ccccc32)cc1,x,x,-7.3,x,x,x,x
O=C(NCCc1ccc(Cl)cc1)c1ccc2c(=O)[nH]c3c(C(=O)NCC4CCCO4)sc(=S)n3c2c1 (stereo not drawn),x,x,-4.4,x,x,x,x
CCCCN(CC)CCNC(=O)C1CCCN(S(=O)(=O)c2cccc3nsnc23)C1 (stereo not drawn),-21.8,-10.3,-5.9,36.9,-18.6,x,x
NC(=O)C1CC(=O)N(c2ccc(OCc3ccc(Cl)c(Cl)c3)cc2)C1 (stereo not drawn),x,x,-6.6,x,x,x,x
CCCN1C(=O)/C(=C/C=C2\N(CC)c3ccccc3C2(C)C)SC1=S,36.7,8.5,-3.6,3.8,18.8,55.5*,51.9*
Cc1cccc(N2CCN(S(=O)(=O)c3ccc4c(c3)NC(=O)C(C)S4)CC2)c1C (stereo not drawn),-24.8,-4.3,-7.3,30.0,-5.8,x,x
CC(C)(C)SCCNC(=O)/C=C/c1ccc(F)cc1,-2.2,17.3,3.0,8.1,-4.3,x,x
CC(=O)c1ccc(NC(=O)c2ccc3nc(-c4ccco4)c(-c4ccco4)nc3c2)cc1,-29.0,-1.2,x,35.9,-2.0,x,x
COc1cc(NC(=O)C(c2ccccc2)c2ccccc2)c(C(=O)O)cc1OC,-17.8,-9.1,-9.9,-1.0,-3.1,x,x
CCCCN(C)C(=O)c1ccc(Nc2nc(C(N)Cc3ccc(C(F)(F)F)cc3)cs2)nc1 (stereo not drawn),x,x,-4.2,x,x,x,x
Cc1cc(-c2nnc3n2N=C(c2ccc(-c4ccccc4)cc2)CS3)n[nH]1,56.7*,2.9,-3.3,4.2,17.3,7.5,-4.2
COc1ccc(C)cc1NC(=O)CSc1nnc(COc2ccccc2)n1Cc1ccco1,42.7,2.9,-0.9,23.3,14.3,-17.0,-13.7
CCN1C(=O)/C(=C/C=C2/Sc3ccccc3N2CCO)SC1=S,21.6,-2.3,-1.1,43.5,2.5,20.5,25.0*
CCC(=O)c1ccc(OC(=O)c2ccc(Br)o2)cc1,40.4,-6.8,-4.3,-10.0,24.6,37.8*,38.9*
Cc1ccc(NC(=O)COC(=O)c2cccc(C)c2[N+](=O)[O-])cc1S(=O)(=O)N1CCCCC1,44.0*,x,-4.0,4.1,21.4,14.1,9.2
COc1ccccc1CNC(=O)COC(=O)c1ccc(-n2cnnn2)cc1,-0.4,x,-2.0,2.5,-26.1,x,x

# Screening data deposited in PubChem by The Scripps Research Institute Molecular Screening Center.
